Measured values taken from PubChem BioAssay AID822 (SRMLSC, 2007).
The source made the active and inactive calls.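 The calls were made as follows: active = half-maximal effective dose for blocking growth of human endothelial cells at most 100 µM; inactive = the rest.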

system: HUVEC proliferation, viability ATP luminescence; experiment: growth suppression of umbilical vein endothelial cells – cell-based, HUVEC, ATP luminescence, dose response (AID 822); conditions: not given;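 also: cells exposed to compound for 72 h before the ATP read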;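 as to viability: 100% = median luminescence of untreated cell-only control wells on each plate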
Outline: (§1)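 Test system: HUVEC; Input: 1250 HUVEC cells seeded per well; Doses: 0.039–20 µM, 0.2% DMSO; Evaluation: % viability versus median cell-only wells, EC50 from 4-parameter fit; Medium: EBM plus 2% FBS; Incubation: compound treatment 72 h, 37 °C; Signal: luminescent ATP measurement with CellTiter-Glo reagent; Plate: collagen-coated multiwell plates.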

Compared with `N#C/C(=C/c1ccc(N2CCCCCC2)o1)c1ccc(Cl)cc1`, `c1ccc(-c2nc(N3CCCCCC3)c3ccccc3n2)nc1` is 12-fold lower in EC50: 18.3 µM for the first, 1.55 µM for the second.

Going from `CC(C)c1ccc(C2C3CSCC=C3C(C#N)=C(N)C2(C#N)C#N)cc1` (stereo unspecified) to `CC(C)(C)C1CC=C2C(C#N)=C(N)C(C#N)(C#N)C(c3cccs3)C2C1` (stereo unspecified), the EC50 rises from 4.86 µM to 12.2 µM (2.5-fold).

First: Cc1cc(C)cc(OC(=O)CS(=O)c2ccc(C(F)(F)F)cc2[N+](=O)[O-])c1 (stereo unspecified)
Second: Cc1cc(NC(=O)COC(=O)C(Nc2ccc(C(F)(F)F)cc2Cl)C(C)C)no1 (stereo unspecified)
The EC50 of the first is 1.5-fold higher: 18.7 µM for the first, 12.2 µM for the second. The second is the more potent here.

`Cc1cc(C)n(-c2nc(SCC(=O)N3CCCC3)c3c4c(sc3n2)CCCC4)n1` and `CCCCc1nc2sc3c(SCC(=O)NCc4ccco4)ncnc3c2c2c1CCC2` are within 1.5-fold of each other in EC50: 19.4 µM for the first, 13.4 µM for the second.

`Cc1ccccc1NC(=O)CSC(N)=O` and `CCOC(=O)/C=C/S(=O)(=O)c1ccc(NC(C)=O)cc1` are within 1.5-fold of each other in EC50: 19 µM for the first, 15.8 µM for the second.

Compared with `CCOC(=O)c1cnc(-n2nc(C)cc2C)nc1NCCc1ccccc1`, `Cc1ccc(C(=O)Nc2ncc(Cc3ccccc3)s2)o1` is 18-fold lower in EC50: 12.7 µM for the first, 0.711 µM for the second. The second is the more potent here.

`Cc1ccc(N=Nc2c(C)[nH][nH]c2=O)c(C)c1` and `CC1=CC(C)(C)N2C(=O)C3(C(C#N)=C(N)Oc4cc(O)ccc43)c3c(C)c(C)cc1c32` (stereo unspecified) are within 1.5-fold of each other in EC50: 7.59 µM for the first, 6.14 µM for the second.

Compared with `CC1CC(C)(C)CC2(C1)NC(=S)N(c1ccccc1)N2` (stereo unspecified), `CC(C)C1Cc2c(sc3[nH]c(=S)n(Cc4ccccc4)c(=O)c23)CO1` (stereo unspecified) is 4-fold lower in EC50: 12.3 µM for the first, 3.05 µM for the second.

Compared with `O=C(Nc1cccc(-c2nnc(-c3ccccc3)o2)c1)c1ccc(Br)o1`, `c1ccc(-c2nc3nonc3nc2-c2ccccc2)cc1` is 2.9-fold lower in EC50: 9.92 µM for the first, 3.46 µM for the second. The second is the more potent here.

`CCCOC(=O)c1ccc(Oc2cn[nH]c2-c2ccc(OC)cc2O)cc1` and `COc1ccc(Nc2nc(N3CCCC3)nc3ccccc23)c(OC)c1` are within 1.5-fold of each other in EC50: 12.3 µM for the first, 12.5 µM for the second.

`N=c1c2c(-c3ccccc3)c(-c3ccccc3)oc2ncn1CCCN1CCOCC1` and `CN1CCN(c2ccccc2NC(=O)c2cccc(OCc3ccccc3)c2)CC1` are within 1.5-fold of each other in EC50: 13.6 µM for the first, 10.8 µM for the second.

`CC(Nc1nc(N2CCCC2)nc2ccccc12)c1ccccc1` (stereo unspecified) and `O=C1CC(c2ccco2)Cc2nc(Nc3nc(-c4ccccc4)c4ccccc4n3)ncc21` (stereo unspecified) are within 1.5-fold of each other in EC50: 5.19 µM for the first, 7.44 µM for the second.

`Cc1ccc(C2Oc3ccccc3C3=C2C(c2cccs2)n2ncnc2N3)cc1` (stereo unspecified) and `Cc1ccc2oc3c(c(=O)c2c1)C(c1cccc(Br)c1)N(Cc1ccco1)C3=O` (stereo unspecified) are within 1.5-fold of each other in EC50: 13.4 µM for the first, 19.9 µM for the second.

`CCn1cc(C(=O)NCc2ccc3c(c2)OCO3)c(=O)c2cc(F)c(N3CCN(C(=O)c4ccco4)CC3)cc21` and `CCc1nc(SCC(=O)Nc2ccc3c(c2)OCCO3)c2oc3ccccc3c2n1` are within 1.5-fold of each other in EC50: 10.4 µM for the first, 9.5 µM for the second.

`Nc1c(C(=O)C2CC2)sc2nc(-c3cccs3)cc(C(F)(F)F)c12` and `Cc1ccc(S(=O)(=O)c2c(C)nn(C(C)(C)C)c2OC(=O)c2cccs2)cc1` are within 1.5-fold of each other in EC50: 8.07 µM for the first, 8.95 µM for the second.

Compared with `CCCCS(=O)(=O)/C=C\C=C/S(=O)(=O)CCCC`, `CCCCCCOC(=O)C(C#N)c1nc2ccccc2nc1N1CCN(C)CC1` (stereo unspecified) is 2-fold higher in EC50: 5.04 µM for the first, 10 µM for the second.

`CCOC(=O)c1cc2c(N)c(C(=O)c3cc(C#N)c(SC)nc3C)sc2nc1C` and `CCOC(=O)c1c(NC(=O)CSc2nc(C)cc(C)c2C#N)sc(C(C)=O)c1C` are within 1.5-fold of each other in EC50: 5.27 µM for the first, 4.87 µM for the second.

First: Cc1ccccc1-n1ncc2c([N+](=O)[O-])cc([N+](=O)[O-])cc21
Second: CC1=NOC(=O)/C1=C/c1ccc(-c2ccc(Cl)cc2)o1
The EC50 of the first is 2.3-fold higher: 9.29 µM for the first, 4.06 µM for the second. The second is the more potent here.

Compared with `COC(=O)c1sccc1NC(=O)c1ccc2c(c1)OCO2`, `CC1=C(C(=O)OC2CCCCCCC2)C(c2cc3c(cc2Br)OCO3)CC(=O)N1` (stereo unspecified) is 2.9-fold lower in EC50: 20.4 µM for the first, 6.99 µM for the second. The second is the more potent here.

Compared with `O=C1CSC(=S)N1Cc1cccnc1`, `CCn1c(=N)n(CC(=O)C23CC4CC(CC(C4)C2)C3)c2ccccc21` is 2.2-fold lower in EC50: 19.2 µM for the first, 8.77 µM for the second. The second is the more potent here.

`CCc1[nH]nc2c1C(c1ccc(Br)s1)C(C#N)=C(N)O2` (stereo unspecified) and `CCn1c(=O)cc(C(=O)OC)sc1=Nc1ccc(F)c(F)c1` are within 1.5-fold of each other in EC50: 14 µM for the first, 11.7 µM for the second.

With `COc1cc(N=c2ssnc2Cl)cc(OC)c1OC` the EC50 was 13.4 µM.

In the case of `O=C1CCCc2c1[nH]c1ccc(Br)cc21`, the EC50 is reported as > 10 µM (inactive).

system: not listed separately; experiment: as above; conditions: HUVEC proliferation, viability ATP luminescence; at 20 µM (top of the series)
Outline: as §1

With `CCCS(=O)(=O)N1CCC(C(=O)N2CCC3(CC2)OCCO3)CC1` the viability was 99.1% (inactive).
For `Cn1c(NC(=O)c2cccc(Cn3cc(Cl)cn3)c2)nc2ccccc21`, the viability was 83.1% (inactive).
With `CNC(=O)Cn1c(=O)n(C)c2ccccc21` the viability was 91.8% (inactive).
In the case of `CCn1nc(C(=O)NC2=NCCS2)c2ccccc2c1=O`, the viability is reported as 101% (inactive).
With `CC1(C)Cc2ccccc2C(NNC(=O)c2ccccn2)=N1` the viability was 93.7% (inactive).
For `Cc1nn(C)c(C)c1NC(=O)CSc1nc(C2CC2)nc2c1cnn2-c1ccccc1`, the viability was 101% (inactive).
With `C/C(=N\O)C(=O)C(CN1CCCCC1)CN1CCCCC1` the viability was 81% (inactive).
